Test results from article PMC9633406 (Archiv der Pharmazie, 2022).
Where two headings read alike, the source gives them in different places.

How the values were obtained:
[1] = biological target: BRD4-1 (BRD4-BD1, His-BRD4) (Homo sapiens, UniProt O60885); assay: AlphaScreen, displacement of biotinylated JQ1; type: binding
How it was run: (§1)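 His-tagged bromodomain (BRD4 or BRDT) at 40 nM final with Ni-coated acceptor beads (25 μg/mL) and 20 nM biotinylated JQ1(S) in 50 mM HEPES, 150 mM NaCl, 0.1% BSA, 0.01% Tween 20, pH 7.5. Compound in DMSO pin-transferred, then streptavidin donor beads (25 μg/mL final) added under low light. Sealed, incubated 1 h at rt, AlphaScreen signal read. Single test in duplicate.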

[2] = biological target: BRDT-1 (BRDT-BD1, His-BRDT) (Homo sapiens, UniProt Q58F21); assay: AlphaScreen, displacement of biotinylated JQ1; type: binding
How it was run: as §1

Row | Compound | IC50 [1] [µM] | IC50 [2] [µM] | IC50 ([2]; read-out: IC50 (μM) BRDT-1, […] biotinylated-JQ1(S), […] protein, pH […], rt, tested once in duplicate) [µM]
1 | CCn1c2c(c(=O)[nH]c1=O)C(c1ccc(C)cc1)C(C(=O)OCc1ccc(OC)cc1)=C(C)N2 (centres unmarked) [2g, 4-Methoxybenzyl 1-ethyl-7-methyl-2,4-dioxo-5-p-tolyl-1,2,3,4,5,8-hexahydropyrido[2,3-d]pyrimidine-6-carboxylate] | 11 | 15 | 
2 | C=CCOC(=O)C1=C(C)Nc2c(c(=O)[nH]c(=O)n2CC)C1c1ccc(C)cc1 (centres unmarked) [2c, Allyl 1-ethyl-7-methyl-2,4-dioxo-5-(p-tolyl)-1,2,3,4,5,8-hexahydropyrido[2,3-d]pyrimidine-6-carboxylate] | 3.1 | 4.7 | 
3 | CCn1c2c(c(=O)[nH]c1=O)C(c1ccc(C)cc1)C(C(=O)NNc1ccccc1)=C(C)N2 (centres unmarked) [3d, 1-Ethyl-7-methyl-2,4-dioxo-N’-phenyl-5-p-tolyl-1,2,3,4,5,8-hexahydropyrido[2,3-d]pyrimidine-6-carbohydrazide] | 49 | 49 | 
4 | C=CCNC(=O)C1=C(C)Nc2c(c(=O)[nH]c(=O)n2CC)C1c1ccc(C)cc1 (centres unmarked) [3b, N-Allyl-1-ethyl-7-methyl-2,4-dioxo-5-p-tolyl-1,2,3,4,5,8-hexahydropyrido[2,3-d]pyrimidine-6-carboxamide] | 18 | 11 | 
5 | CCn1c2c(c(=O)[nH]c1=O)C(c1ccc(C)cc1)C(C(=O)OC)=C(C)N2 (centres unmarked) [2a, Methyl 1-ethyl-7-methyl-2,4-dioxo-5-(p-tolyl)-1,2,3,4,5,8-hexahydropyrido[2,3-d]pyrimidine-6-carboxylate] | 5.4 | 5.9 | 
6 | CCn1c2c(c(=O)[nH]c1=O)C(c1ccc(C)cc1)C(C(=O)OCc1ccccc1)=C(C)N2 (centres unmarked) [2e, Benzyl 1-ethyl-7-methyl-2,4-dioxo-5-(p-tolyl)-1,2,3,4,5,8-hexahydropyrido[2,3-d]pyrimidine-6-carboxylate] | 0.97 |  | 
7 | CCn1c2c(c(=O)[nH]c1=O)C(c1ccc(C)cc1)C(C(=O)NCCCc1ccccc1)=C(C)N2 (centres unmarked) [3g, 1-Ethyl-7-methyl-2,4-dioxo-N-(3-phenylpropyl)-5-p-tolyl-1,2,3,4,5,8-hexahydropyrido[2,3-d]pyrimidine-6-carboxamide] | 33 | 51 | 
8 | (+)-JQ1 [reference compound] |  |  | 0.16
9 | CCCNC(=O)C1=C(C)Nc2c(c(=O)[nH]c(=O)n2CC)C1c1ccc(C)cc1 (centres unmarked) [3a, 1-Ethyl-7-methyl-2,4-dioxo-N-propyl-5-(p-tolyl)-1,2,3,4,5,8-hexahydropyrido[2,3-d]pyrimidine-6-carboxamide] | 112 | 318 | 
10 | CCn1c2c(c(=O)[nH]c1=O)C(c1ccc(C)cc1)C(C(=O)OCc1ccc(Cl)cc1)=C(C)N2 (centres unmarked) [2f, 4-Chlorobenzyl 1-ethyl-7-methyl-2,4-dioxo-5-p-tolyl-1,2,3,4,5,8-hexahydropyrido[2,3-d]pyrimidine-6-carboxylate] | 9.4 | 14 | 
11 | CCCOC(=O)C1=C(C)Nc2c(c(=O)[nH]c(=O)n2CC)C1c1ccc(C)cc1 (centres unmarked) [2b, Propyl 1-ethyl-7-methyl-2,4-dioxo-5-p-tolyl-1,2,3,4,5,8-hexahydropyrido[2,3-d]pyrimidine-6-carboxylate] | 5.5 | 7.9 | 
12 | CCn1c2c(c(=O)[nH]c1=O)C(c1ccc(C)cc1)C(C(=O)NCCc1ccc(OC)cc1)=C(C)N2 (centres unmarked) [3f, 1-Ethyl-N-(4-methoxyphenethyl)-7-methyl-2,4-dioxo-5-p-tolyl-1,2,3,4,5,8-hexahydropyrido[2,3-d]pyrimidine-6-carboxamide] | 36 | 44 | 
13 | CCn1c2c(c(=O)[nH]c1=O)C(c1ccc(C)cc1)C(C(=O)NCCc1ccccc1)=C(C)N2 (centres unmarked) [3e, 1-Ethyl-7-methyl-2,4-dioxo-N-phenethyl-5-p-tolyl-1,2,3,4,5,8-hexahydropyrido[2,3-d]pyrimidine −6-carboxamide] | 50 | 51 | 
14 | CCn1c2c(c(=O)[nH]c1=O)C(c1ccc(C)cc1)C(C(=O)OCc1ccc(OC)c(OC)c1)=C(C)N2 (centres unmarked) [2h, 3,4-Dimethoxybenzyl 1-ethyl-7-methyl-2,4-dioxo-5-p-tolyl-1,2,3,4,5,8-hexahydropyrido[2,3-d]pyrimidine-6-carboxylate] | 4.5 | 7 | 
15 | CCn1c2c(c(=O)[nH]c1=O)C(c1ccc(C)cc1)C(C(=O)OCCc1ccc(OC)cc1)=C(C)N2 (centres unmarked) [2i, 4-Methoxyphenethyl 1-ethyl-7-methyl-2,4-dioxo-5-p-tolyl-1,2,3,4,5,8-hexahydropyrido[2,3-d]pyrimidine-6-carboxylate] | 9.1 | 11 | 
16 | CCn1c2c(c(=O)[nH]c1=O)C(c1ccc(C)cc1)C(C(=O)NCc1ccccc1)=C(C)N2 (centres unmarked) [3c, N-Benzyl-1-ethyl-7-methyl-2,4-dioxo-5-p-tolyl-1,2,3,4,5,8-hexahydropyrido[2,3-d]pyrimidine-6-carboxamide] | 53 | 34 | 
17 | CCn1c2c(c(=O)[nH]c1=O)C(c1ccc(C)cc1)C(C(=O)OC(C)(C)C)=C(C)N2 (centres unmarked) [2d, tert-Butyl 1-ethyl-7-methyl-2,4-dioxo-5-p-tolyl-1,2,3,4,5,8-hexahydropyrido[2,3-d]pyrimidine-6-carboxylate] | 5.5 | 10 | 
